FN deposit inh = fibronectin deposition inhibition | AH1F fibroblasts, Alexa488-fibronectin deposition fluorescence, overnight | inhibition, % at 12.6 µM | hit rate 0.086% among 350,000;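 active = mean inhibition across replicates of 30% or more, regardless of how many single replicates reach that level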
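Assay system: AH1F fibroblasts assembling fluorescent fibronectin matrix; Amount: 10000 AH1F cells per well; Buffer or medium: DMEM, 2% serum; Probe or stimulus: Alexa488-fibronectin, 24 nM final in well; Doses: single compound dose, delivered by pin transfer; Incubation: 1 h adhesion, overnight exposure; Measured by: fluorescence 485/525 nm; Read-out: fibronectin deposition inhibition.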
Xi reactivation = X-chromosome reactivation activator; hit rate 0.055% among 360,000; activation, % at 7.58 µM; XiGFP mouse fibroblasts, % GFP-positive cells imaging, 3 d; cells co-treated with 5-aza-dC sensitizer; scaled so ellipticine positive control = 100%; AID 743238;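 active = mean normalized replicate activation at least 10% and every replicate at or above 10%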
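Material: XiGFP fibroblasts, SV40-immortalized. Buffer or medium: DMEM plus 5-aza-dC sensitizer. Compound: single concentration per compound, delivered by pin transfer. Times: 3 days compound exposure. Controls: ellipticine 6 µM.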
CFTR F508del cor = correctors of CFTR F508del function in bronchial epithelial cells. activity (quench increase), % at 7.58 µM. CFBE cells, YFP halide quenching; stimulated with forskolin plus potentiator P3; % fluorescence drop versus neutral controls. AID 720511. hit rate 0.36% among 350,000;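 active = mean added fluorescence quench of at least 8% versus neutral control, with both replicates also reaching 8%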;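 note: cells transiently co-express mutant CFTR-F508del with the halide-sensitive YFP; corrector assay measuring rescue of mutant channel to the surface after 24 h compound exposure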
Cneo AK release = causes C. neoformans cell lysis; hit rate 0.2% among 360,000; lysis activity, % at 15 µM; adenylate kinase release luminescence, 4 h; normalised: neutral wells 0, clomiphene wells 100;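 active = mean lysis activity across replicates of at least 80%, whatever share of replicates individually reach that level; inactive = mean lysis activity below 80%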
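Assay system: log-phase C. neoformans yeast / Quantity: yeast cell density of 5 × 10^6 cells/mL / Medium: fresh YPD growth medium / Compound: single dose / Timing: static 4 h at 37 °C with compound, 1 h detection / Measured by: adenylate kinase release luminescence / Read-out: lysis from increased AK signal / Benchmarks: Clomiphene as positive lysis control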
PGC1a acetyl inh = PGC1a acetylation modulation, inhibitor mode. inhibition, % at 15.6 µM. U2OS PGC1a acetylation, AlphaScreen anti-acetyl-lysine; with virally co-expressed GCN5 acetyltransferase. hit rate 0.17% among 350,000;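 active = every replicate shows inhibition of at least 40%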
DENV2 CPE rescue = protects cells from dengue virus 2 cytopathic effect; CPE inhibition, % at 9.99 µM; DENV2-infected cells, cytopathic effect rescue, plate reader; hit rate 1.7% among 350,000; in the data active = CPE inhibition above about 20%, passing the limit was not always enough; tested in BHK-21 cells
A number is an active result; – = inactive; ? = inconclusive; · = no result shown. Most compounds without a hit are left out; they make up all but 1.9% or so of the library.

SMILES | FN deposit inh | Xi reactivation | CFTR F508del cor | Cneo AK release | PGC1a acetyl inh | DENV2 CPE rescue
Cc1ccc(C(=O)CNc2ccc(Cl)cc2)cc1 | – | – | 12 | – | · | –
CCn1c2ccccc2c2nc3cc(OC)c(OC)cc3nc21 | 35.0 | · | · | – | – | ·
O=C(NNc1c(F)c(F)cc(F)c1F)C1CCN(S(=O)(=O)c2ccccc2F)CC1 | – | – | – | – | · | 43
CCS(=O)(=O)N1CC2(C1)[C@@H](c1ccccc1)[C@@H](CO)N2C(=O)C1CC1 | · | – | – | · | – | –
Cc1ccc(-n2c(SCC(=O)NC3CCS(=O)(=O)C3)nc3ccccc3c2=O)c(C)c1 (configuration not stated) | – | – | – | – | – | 38
C[C@@H]1CN([C@@H](C)CO)C(=O)c2cc(NS(=O)(=O)c3ccccc3)ccc2O[C@@H](C)CCCCO[C@@H]1CN(C)C(=O)Nc1ccc(C(F)(F)F)cc1 | – | – | – | – | – | –
CO[C@H]1CN(C)C(=O)c2ccc(NC(C)=O)cc2OC[C@@H](C)N(S(C)(=O)=O)C[C@@H]1C | – | – | · | – | · | –
O=C(c1ccccc1Br)N1CCN(Cc2ccc3c(c2)OCO3)CC1 | – | – | – | – | – | 50.3
COc1cccc(-c2nnc(SCC(=O)NC3CCS(=O)(=O)C3)n2C)c1 (configuration not stated) | – | – | 21 | – | · | –
COc1ccc(C(=O)Nc2ccc3c(c2)C(=O)N(C)C[C@@H](OC)[C@H](C)CN(C)[C@@H](C)CO3)cc1 | – | – | – | – | – | –
C[C@H]1CN([C@@H](C)CO)C(=O)c2cccc(NS(=O)(=O)c3ccc(F)cc3)c2O[C@H]1CN(C)Cc1ccc(Oc2ccccc2)cc1 | · | – | ? | · | – | ·
C/C(Cn1ncc(N2CCOCC2)c(Cl)c1=O)=N\O | – | – | – | – | – | 29
Cc1cccc(NC(=S)N/N=C2\CC(C)(C)Oc3ccc(O)cc32)c1 | 38.6 | – | – | · | · | –
OC[C@@H]1[C@@H](c2ccccc2)C2(CN(Cc3cccnc3)C2)N1Cc1ccncc1 | – | – | – | · | – | –
Cc1ccc(Nc2nc(-c3cccnc3)nc3ccccc23)cc1 | – | – | 12 | – | – | –
O=C(C[C@H]1CC[C@@H]2[C@H](COC[C@H](O)CN2Cc2cccc(Cl)c2)O1)N1CCOCC1 | – | – | – | – | – | –
CCSc1nnc(CSc2ncccn2)n1C | – | – | – | · | · | –
CCCCC1=CC2=CC(=O)C(C)(OC(=O)CC)C(=O)C2=CN1c1cccc(C#N)c1 (configuration not stated) | – | – | – | – | – | 25.8
CC1(C)OC(=O)C2=C(C[C@@H](C3CCCC3)O[C@H]2CCc2cccc(Cl)c2)O1 | – | – | – | · | · | –
C[C@@H]1CN([C@H](C)CO)C(=O)Cc2cc(NC(=O)c3ccncc3)ccc2O[C@H]1CN(C)C(=O)Nc1ccc(C(F)(F)F)cc1 | · | – | – | – | – | 23
C[C@@H]1CN([C@H](C)CO)C(=O)c2cccc(NC(=O)Nc3ccccc3)c2O[C@H]1CN(C)C(=O)Nc1ccc(F)cc1 | · | – | – | – | – | –
C[C@H]1CN([C@@H](C)CO)C(=O)Cc2cc(NC(=O)Cc3ccccc3)ccc2O[C@@H]1CN(C)Cc1ccncc1 | · | – | – | – | – | 23
O=C1C=C(N(CCO)Cc2ccccc2)c2ccccc2C1=O | · | · | · | – | – | ·
O=C(C[C@@H]1C[C@H]2c3cc(NC(=O)c4ccc5c(c4)OCO5)ccc3O[C@H]2[C@@H](CO)O1)NCC1CC1 | – | – | – | – | – | 26.8
C[C@@H]1CN([C@@H](C)CO)C(=O)c2cc(NS(=O)(=O)c3cn(C)cn3)ccc2O[C@@H](C)CCCCO[C@@H]1CN(C)C(=O)c1ccncc1 | · | – | – | – | – | –
SMILES | FN deposit inh | Xi reactivation | CFTR F508del cor | Cneo AK release | PGC1a acetyl inh | DENV2 CPE rescue
C[C@H]1CN([C@@H](C)CO)C(=O)c2cccc(NS(C)(=O)=O)c2O[C@H]1CN(C)C(=O)Nc1ccc2c(c1)OCO2 | · | – | – | 114 | – | –
C[C@@H]1CN([C@@H](C)CO)C(=O)c2cccc(NC(=O)C3CC3)c2O[C@@H]1CN(C)S(=O)(=O)c1cn(C)cn1 | · | – | – | – | – | 28.6
O=C(C[C@@H]1C[C@H]2c3cc(NC(=O)c4ccc5c(c4)OCO5)ccc3O[C@H]2[C@H](CO)O1)NC1CCCC1 | – | – | – | – | – | –
COc1cc(CN2CC3(CCN(S(=O)(=O)c4cccs4)CC3)c3c(n(C)c4cc(OC)ccc34)[C@H]2CO)cc(OC)c1 | · | – | – | · | – | –
C[C@@H]1CCCCO[C@@H](CN(C)CC2CCCCC2)[C@H](C)CN([C@H](C)CO)C(=O)c2cc(NC(=O)Nc3ccccc3)ccc2O1 | – | – | – | – | – | –
CO[C@@H]1CN(C)C(=O)c2ccc(NC(=O)c3ccccn3)cc2OC[C@@H](C)N(CCC(F)(F)F)C[C@H]1C | – | – | – | – | – | –
Cc1cccc(OC(C)C(=O)Nc2nc(-c3ccncc3)cs2)c1 (configuration not stated) | – | – | – | – | – | 105.6
CC(C)Oc1ccc(C(=O)NN2C(=O)NC3(CCCCC3)C2=O)cc1 | – | – | – | – | – | 67.6
CCCN(C)C[C@H]1Oc2ncc(-c3cccc(C(=O)N(C)C)c3)cc2C(=O)N([C@@H](C)CO)C[C@H]1C | – | – | – | – | – | –
C[C@H]1CN([C@@H](C)CO)C(=O)c2cccc(NC(=O)c3nc4ccccc4s3)c2O[C@@H]1CN(C)Cc1ccc(C(=O)Nc2ccccc2N)cc1 | – | – | – | – | – | –
CCOc1ccc2nc(N/C(N)=N/C(=S)Nc3ccc(C)c(C)c3)nc(C)c2c1 | – | – | – | · | · | 108.1
C[C@@H]1CN([C@@H](C)CO)C(=O)Cc2cc(NC(=O)c3ccncc3)ccc2O[C@H]1CN(C)Cc1ccncc1 | · | – | – | 100 | – | –
CCN(CC(=O)NCc1ccc(Cl)cc1)C(=O)CSc1cc(C)ccc1C | – | – | – | – | – | –
COC(=O)[C@]12CCCCC=C1N(CCC1=CCCCC1)C(=O)[C@H](CC(=O)NCc1cccc(C(F)(F)F)c1)C2 | – | – | – | · | · | 51
CCCNC(=O)N1[C@@H](CO)[C@@H](c2ccccc2)[C@@H]1CNC(=O)c1ccccc1 | · | – | – | – | – | –
CN1CCN(C(=O)c2cccc(-c3cnc4cnc(-c5ccccc5Oc5ccccc5)cn34)c2)CC1 | 40 | – | – | – | · | –
C[C@@H]1CN([C@H](C)CO)S(=O)(=O)c2ccc(C#CCN(C)C)cc2O[C@H]1CN(C)C(=O)Nc1ccccc1F | · | – | – | – | – | ?
